Test results as given in ChEMBL document CHEMBL2311397, “Design and synthesis of cyclopropylamide analogues of combretastatin-A4 as novel microtubule-stabilizing agents” (J Med Chem, 2013).

What was measured:
Assay type in all cases: functional, cell-based
HeLa = assay: Cytotoxicity against human HeLa cells after 48 hrs by MTT assay
In short: (§1)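 Log-phase cells (40000–50000 cells/mL) grown in DMEM with 10% fetal calf serum (5% CO2, 37 °C) and exposed 48 h to five concentrations, 3–5 replicates. Read-out was MTT with absorbance at 570 nm; IC50 reported as mean ± SD of three independent experiments. Resistant A549 and HeLa sublines were made by stepwise paclitaxel selection; resistance index = IC50(resistant)/IC50(sensitive).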

A549 = assay: Cytotoxicity against human A549 cells after 48 hrs by MTT assay; in short: as §1
SW480 = assay: Cytotoxicity against human SW480 cells after 48 hrs by MTT assay; in short: as §1
[1] = Cytotoxicity against human QGY cells after 48 hrs by MTT assay; in short: as §1
K562 = assay: Cytotoxicity against human K562 cells after 48 hrs by MTT assay; in short: as §1

Structure (SMILES)	IC50 (HeLa; hela) [µM]	IC50 (A549; a549) [µM]	IC50 (SW480; sw480) [µM]	IC50 ([1]; qgy) [µM]	IC50 (K562; k562) [µM]	IC50 (HeLa; Homo sapiens, HeLa, 48 h) [µM]	IC50 ([1]; Homo sapiens, QGY, 48 h) [µM]	IC50 (A549; Homo sapiens, A549, 48 h) [µM]	IC50 (K562; Homo sapiens, K562, 48 h) [µM]	IC50 (SW480; Homo sapiens, SW480, 48 h) [µM]
CCOC(=O)C1(C(=O)Nc2cccc([N+](=O)[O-])c2)CC1c1cc(OC)c(OC)c(OC)c1 (stereo in doubt; trans)	> 100	80.3	49.5							
CCOC(=O)C1(C(=O)Nc2ccccc2Cl)CC1c1cc(OC)c(OC)c(OC)c1 (stereo in doubt; trans)	76.4	18.5	66.7	48.8	14.2					
CCOC(=O)C1(C(=O)NCc2ccc(OC)cc2)CC1c1cc(OC)c(OC)c(OC)c1 (trans isomer)		73.8								
CCOC(=O)[C@@]1(C(=O)Nc2ccccc2Cl)C[C@H]1c1cc(OC)c(OC)c(OC)c1						14.4	34.3	17.6	> 100	30.1
CCOC(=O)[C@]1(C(=O)Nc2ccccc2Cl)C[C@@H]1c1cc(OC)c(OC)c(OC)c1						> 100	34.7	50.9	19.5	> 100
CCOC(=O)C1(C(=O)NCCc2cccc(F)c2)CC1c1cc(OC)c(OC)c(OC)c1 (trans isomer)	58.2	64.3	79.3	> 100	> 100					
CCOC(=O)C1(C(=O)Nc2cccc(Cl)c2)CC1c1cc(OC)c(OC)c(OC)c1 (stereo in doubt; trans)	> 100	45.2	28.7	> 100	> 100					
COc1cc([C@H]2C[C@]2(CO)C(=O)Nc2ccccc2Cl)cc(OC)c1OC						45.5	40.7	36.7	> 100	40.2
COc1cc([C@@H]2C[C@@]2(CO)C(=O)NCc2ccc(C)cc2)cc(OC)c1OC						41.2	58.7	46.3	> 100	76.3
CCOC(=O)C1(C(=O)NCc2ccccc2)CC1c1cc(OC)c(OC)c(OC)c1 (cis isomer)						46.5	> 100	79.5	> 100	89.6
CCOC(=O)C1(C(=O)NCCc2ccc(F)cc2)CC1c1cc(OC)c(OC)c(OC)c1 (cis isomer)		49.3				58.1	> 100		> 100	75.1
COc1cc([C@H]2C[C@]2(CO)C(=O)NCc2ccc(C)cc2)cc(OC)c1OC						57.8	56.1	60.7	> 100	94
CCOC(=O)C1(C(=O)Nc2ccc(F)cc2)CC1c1cc(OC)c(OC)c(OC)c1 (trans isomer)	36.8	28	42	36.1	> 100					
CCOC(=O)C1(C(=O)NCc2ccccc2)CC1c1cc(OC)c(OC)c(OC)c1 (trans isomer)	76.3	> 100	> 100							
CCOC(=O)C1(C(=O)NCCc2ccccc2F)CC1c1cc(OC)c(OC)c(OC)c1 (cis isomer)			86.3			58.2	34.1	27.3	> 100	
CCOC(=O)C1(C(=O)NCc2ccc(F)cc2)CC1c1cc(OC)c(OC)c(OC)c1 (stereo in doubt)						32.3	59.4	29.4	45.1	34.1
COc1cc([C@H]2C[C@@]2(CO)C(=O)Nc2ccccc2Cl)cc(OC)c1OC						> 100	> 100	> 100	> 100	> 100
CCOC(=O)C1(C(=O)Nc2ccc(F)cc2)CC1c1cc(OC)c(OC)c(OC)c1 (cis isomer)				79.1		62.4		22.4	63.7	46.7
COc1cc([C@@H]2C[C@@]2(CO)C(=O)Nc2ccccc2)cc(OC)c1OC						86.4	36.7	43.2	> 100	76.8
CCOC(=O)[C@]1(C(=O)Nc2ccccc2)C[C@H]1c1cc(OC)c(OC)c(OC)c1						> 100	> 100	37.3	> 100	> 100
CCOC(=O)C1(C(=O)Nc2cccc(Cl)c2)CC1c1cc(OC)c(OC)c(OC)c1 (stereo in doubt; cis)	35.1			46.3				25.6	52.1	37.4
CCOC(=O)C1(C(=O)Nc2ccccc2[N+](=O)[O-])CC1c1cc(OC)c(OC)c(OC)c1 (stereo in doubt)						40.2	54.1	24.5	56.3	34.1
CCOC(=O)C1(C(=O)Nc2ccccc2)CC1c1cc(OC)c(OC)c(OC)c1 (trans isomer)		48.6	> 100	> 100						
